Results from ChEMBL document CHEMBL1140738, “New trisubstituted 1,2,4-triazole derivatives as potent ghrelin receptor antagonists. 3. Synthesis and pharmacological in vitro and in vivo evaluations” (J Med Chem, 2008).
The source made the active and inactive calls. The rule behind the calls is not given here. Where a SMILES comes first, the peptide text is derived from it. [ ]: non-standard residue; d: D form. dTrp(2-Me) = Cc1[nH]c2ccccc2c1C[C@@H](N)C(=O)O

Experiments:
[1] = target: T1, Growth hormone secretagogue receptor type 1 (Homo sapiens, UniProt Q92847); test: Agonist activity at GHSR1a expressed in CHO cells assessed as accumulation of intracellular calcium level at 10 uM relative to ghrelin; assay type: functional, cell-based
Procedure, shortened: (§1)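 CHO cells transiently expressing GHS-R1a; intracellular Ca2+ accumulation read as fluorescence output. Increasing agonist concentrations were tested for dose-response; single-point activation at 10^-5 M is expressed as percent of the maximal response to ghrelin at 10^-7 M (100%).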

[2] = target: T1, Growth hormone secretagogue receptor type 1; test: Displacement of 125I]-His9-ghrelin from human GHSR1a expressed in LLCPK1 cells; assay type: cell-based, LLC-PK1
Procedure, shortened: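 Competition binding with membranes from LLC PK-1 cells transiently transfected with human GHS-R1a, incubated with 125I-His9-ghrelin and increasing concentrations of compound.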

[3] = target: T1, Growth hormone secretagogue receptor type 1; test: Antagonist activity at GHSR1a expressed in CHO cells assessed as inhibition of ghrelin induced accumulation of intracellular calcium; assay type: functional, cell-based
Procedure, shortened: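 Antagonism measured in CHO cells transiently transfected with GHS-R1a: ghrelin dose-response curves of [Ca2+]i accumulation (fluorescence) run in the presence of various concentrations of test compound.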

Rattus norvegicus [4] = test: Inhibition of hexarelin induced food intake per 100 gm of body weight in rat at 80 ug/kg, sc after 6 hrs; assay type: functional
Procedure, shortened: (§2)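 Rats dosed subcutaneously with compound (160 µg/kg alone, or graded 20, 80, 160, 320 µg/kg) with or without hexarelin 80 µg/kg sc. Cumulative food intake at 2 and 6 h expressed as g food per 100 g body weight; % variation versus hexarelin at 6 h = 100 × (compound+hexarelin − hexarelin)/hexarelin.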

Rattus norvegicus [5] = test: Inhibition of hexarelin induced food intake per 100 gm of body weight in rat at 20 ug/kg, sc after 2 hrs; assay type: functional; procedure, shortened: as §2
Rattus norvegicus [6] = test: Inhibition of hexarelin induced food intake per 100 gm of body weight in rat at 20 ug/kg, sc after 6 hrs; assay type: functional; procedure, shortened: as §2
Rattus norvegicus [7] = test: Inhibition of hexarelin induced food intake per 100 gm of body weight in rat at 320 ug/kg, sc after 2 hrs; assay type: functional; procedure, shortened: as §2
Rattus norvegicus [8] = test: Inhibition of hexarelin induced food intake per 100 gm of body weight in rat at 160 ug/kg, sc after 2 hrs; assay type: functional; procedure, shortened: as §2
Rattus norvegicus [9] = test: Inhibition of hexarelin induced food intake per 100 gm of body weight in rat at 160 ug/kg, sc after 6 hrs; assay type: functional; procedure, shortened: as §2
Rattus norvegicus [10] = test: Inhibition of hexarelin induced food intake per 100 gm of body weight in rat at 320 ug/kg, sc after 6 hrs; assay type: functional; procedure, shortened: as §2
Rattus norvegicus [11] = test: Inhibition of hexarelin induced food intake per 100 gm of body weight in rat at 80 ug/kg, sc after 2 hrs; assay type: functional; procedure, shortened: as §2
Rattus norvegicus [12] = test: Effect on growth hormone secretion in infant rat at 80 ug/kg, sc at 160 ug/kg, sc in presence of hexarelin; assay type: functional
Procedure, shortened: (§3)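 Infant rats given sc injection of compound at 160 µg/kg and/or hexarelin at 80 µg/kg; plasma rat GH measured (ng/mL).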

Rattus norvegicus [13] = test: Effect on growth hormone secretion at 160 ug/kg, sc; assay type: functional; procedure, shortened: as §3
[14] = target: T1, Growth hormone secretagogue receptor type 1; test: Agonist activity at GHSR1a expressed in CHO cells assessed as accumulation of intracellular calcium level; assay type: functional, cell-based; procedure, shortened: as §1
Rattus norvegicus [15] = test: Effect on food intake per 100 gm of body weight in rat at 80 ug/kg, sc after 2 hrs; assay type: functional; procedure, shortened: as §2
Rattus norvegicus [16] = test: Effect on growth hormone secretion in infant rat at 80 ug/kg, sc; assay type: functional; procedure, shortened: as §3
Rattus norvegicus [17] = test: Effect on food intake per 100 gm of body weight in rat at 80 ug/kg, sc after 6 hrs; assay type: functional; procedure, shortened: as §2
Rattus norvegicus [18] = test: Inhibition of hexarelin induced food intake in rat at 20 ug/kg, sc; assay type: functional
[19] = target: T2, Cholecystokinin receptor type A (Homo sapiens) (UniProt P32238); test: Binding affinity at CCK1 receptor at 10 uM
T2 sequence (whole entry): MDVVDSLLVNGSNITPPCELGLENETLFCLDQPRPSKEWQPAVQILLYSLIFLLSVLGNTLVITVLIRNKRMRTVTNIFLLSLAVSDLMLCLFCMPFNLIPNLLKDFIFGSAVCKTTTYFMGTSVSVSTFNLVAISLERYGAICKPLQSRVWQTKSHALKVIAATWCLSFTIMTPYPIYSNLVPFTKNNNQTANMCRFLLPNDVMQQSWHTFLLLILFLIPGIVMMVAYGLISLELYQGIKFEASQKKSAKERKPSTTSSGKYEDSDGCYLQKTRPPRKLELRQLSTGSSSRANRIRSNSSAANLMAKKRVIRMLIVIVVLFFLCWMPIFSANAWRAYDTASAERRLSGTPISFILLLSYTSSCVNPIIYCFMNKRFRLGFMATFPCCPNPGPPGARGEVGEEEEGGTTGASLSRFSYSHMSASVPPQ

Rattus norvegicus [20] = test: Inhibition of hexarelin induced food intake in rat at 80 ug/kg, sc; assay type: functional
[21] = target: Substance-P receptor (Homo sapiens) (UniProt P25103); test: Binding affinity at tachykinin 2 receptor at 10 uM
[22] = target: Motilin receptor (Homo sapiens) (UniProt O43193); test: Binding affinity at motilin receptor at 10 uM
[23] = target: Vasopressin V1a receptor (Homo sapiens) (UniProt P37288); test: Binding affinity at vasopressin 1a receptor at 10 uM
Chain of Vasopressin V1a receptor (Homo sapiens) (P37288 whole entry, looked up): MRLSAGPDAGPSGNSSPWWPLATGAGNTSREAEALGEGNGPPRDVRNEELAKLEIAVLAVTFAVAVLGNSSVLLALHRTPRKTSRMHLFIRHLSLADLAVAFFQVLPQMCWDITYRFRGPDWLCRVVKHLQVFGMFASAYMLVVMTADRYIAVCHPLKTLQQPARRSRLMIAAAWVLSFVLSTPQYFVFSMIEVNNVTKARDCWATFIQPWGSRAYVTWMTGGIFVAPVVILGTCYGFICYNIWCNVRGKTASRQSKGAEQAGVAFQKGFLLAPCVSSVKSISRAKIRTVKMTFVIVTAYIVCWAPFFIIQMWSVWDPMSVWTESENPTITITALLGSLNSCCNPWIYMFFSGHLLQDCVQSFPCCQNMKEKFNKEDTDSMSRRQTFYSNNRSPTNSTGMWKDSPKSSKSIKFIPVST

T1 sequence (Q92847 whole entry): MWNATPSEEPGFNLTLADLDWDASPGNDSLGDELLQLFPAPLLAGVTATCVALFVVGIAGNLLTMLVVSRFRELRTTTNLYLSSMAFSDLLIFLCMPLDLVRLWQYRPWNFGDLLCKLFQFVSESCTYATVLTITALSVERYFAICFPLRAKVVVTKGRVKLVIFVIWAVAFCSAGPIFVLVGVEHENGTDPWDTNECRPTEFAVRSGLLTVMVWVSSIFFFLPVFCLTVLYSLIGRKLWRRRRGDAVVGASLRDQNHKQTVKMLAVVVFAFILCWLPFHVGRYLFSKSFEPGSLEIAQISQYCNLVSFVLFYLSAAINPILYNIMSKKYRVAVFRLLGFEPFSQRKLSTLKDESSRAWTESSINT
Chain of Substance-P receptor (Homo sapiens) (P25103 whole entry): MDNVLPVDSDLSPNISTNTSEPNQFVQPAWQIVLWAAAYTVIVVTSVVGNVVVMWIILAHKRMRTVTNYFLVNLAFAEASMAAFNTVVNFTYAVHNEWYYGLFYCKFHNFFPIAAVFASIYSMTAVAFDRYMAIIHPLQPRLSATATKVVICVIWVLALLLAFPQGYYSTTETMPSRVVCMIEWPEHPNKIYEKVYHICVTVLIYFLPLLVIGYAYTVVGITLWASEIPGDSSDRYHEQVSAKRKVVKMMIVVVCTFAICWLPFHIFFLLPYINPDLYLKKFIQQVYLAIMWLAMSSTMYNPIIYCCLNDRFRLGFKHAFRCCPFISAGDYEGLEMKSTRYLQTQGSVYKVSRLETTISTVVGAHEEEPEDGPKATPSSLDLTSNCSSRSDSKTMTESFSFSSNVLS
Chain of Motilin receptor (Homo sapiens) (O43193 whole entry): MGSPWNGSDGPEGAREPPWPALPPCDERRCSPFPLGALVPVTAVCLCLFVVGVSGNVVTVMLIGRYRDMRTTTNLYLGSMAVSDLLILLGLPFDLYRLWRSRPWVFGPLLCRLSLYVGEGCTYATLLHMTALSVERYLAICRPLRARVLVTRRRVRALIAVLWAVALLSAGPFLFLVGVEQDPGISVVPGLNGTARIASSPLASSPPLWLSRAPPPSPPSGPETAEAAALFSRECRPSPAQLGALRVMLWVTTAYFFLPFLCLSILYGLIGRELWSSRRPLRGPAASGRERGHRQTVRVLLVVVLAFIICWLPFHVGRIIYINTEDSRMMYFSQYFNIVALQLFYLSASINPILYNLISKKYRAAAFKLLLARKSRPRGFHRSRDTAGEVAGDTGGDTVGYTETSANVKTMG

Structure (SMILES) | Activity [1] | IC50 [2] | Kb [3] | further results
COc1ccc(Cn2c(CCc3ccccc3)nnc2[C@@H](Cc2c[nH]c3ccccc23)NC(=O)Cc2ccncc2)cc1 | 6% | 270 nM | – | –
COc1ccc(Cn2c(CCc3ccccc3)nnc2[C@@H](Cc2c[nH]c3ccccc23)NCc2ccccc2)c(OC)c1 | 20% | > 1000 nM | – | –
COc1ccc(Cn2c(CCc3c[nH]c4ccccc34)nnc2[C@@H](Cc2c[nH]c3ccccc23)NC(=O)c2cnccn2)c(OC)c1 | 0% | 18.5 nM | 97 nM | Activity (Rattus norvegicus [4]): 0.23 g; Activity (Rattus norvegicus [5]): 0.66 g; Activity (Rattus norvegicus [6]): 0.66 g; inhibition in vivo at 0.02 mg/kg (Rattus norvegicus [6]; Rattus norvegicus, sc, 6 h): 47%; Activity (Rattus norvegicus [7]): 0.2 g; Activity (Rattus norvegicus [8]): 0.29 g; Activity (Rattus norvegicus [9]): 0.31 g; Activity (Rattus norvegicus [10]): 0.21 g; Activity (Rattus norvegicus [11]): 0.23 g; Activity (Rattus norvegicus [12]): 173.61 ng/mL; Activity (Rattus norvegicus [13]): 15.32 ng/mL
COc1ccc(Cn2c(CCc3ccccc3)nnc2[C@@H](Cc2c[nH]c3ccccc23)NC(=O)c2ccncc2)c(OC)c1 | 0% | 58 nM | 93 nM | –
COc1ccc(-n2c(CCc3ccccc3)nnc2[C@@H](Cc2c[nH]c3ccccc23)NC(=O)c2cnccn2)c(OC)c1 | 1% | 300 nM | – | –
COc1ccc(Cn2c(CCc3ccccc3)nnc2[C@@H](Cc2c[nH]c3ccccc23)NC(=O)c2ccncc2)cc1 | 0% | 220 nM | – | –
COc1ccc(Cn2c(CCc3ccccc3)nnc2[C@@H](Cc2c[nH]c3ccccc23)NC(=O)Cc2cccnc2)cc1 | 3% | 29 nM | 93 nM | –
CCc1ccc(Cn2c(CCc3ccccc3)nnc2[C@@H](Cc2c[nH]c3ccccc23)NC(=O)Cc2cccnc2)cc1 | 3% | 480 nM | – | –
COc1ccc(Cn2c(CCc3c[nH]c4ccccc34)nnc2[C@@H](Cc2c[nH]c3ccccc23)NC(=O)C2CCNCC2)cc1 | – | 0.6 nM | – | EC50 [14]: 1.6 nM
Cc1[nH]c2ccccc2c1C[C@@H](NC(=O)[C@@H](N)Cc1c[nH]cn1)C(=O)N[C@@H](C)C(=O)N[C@@H](Cc1c[nH]c2ccccc12)C(=O)N[C@H](Cc1ccccc1)C(=O)N[C@@H](CCCCN)C(N)=O [EXAMORELIN] (H-H[dTrp(2-Me)]AW[dF]K-NH2) | – | – | – | Activity (Rattus norvegicus [15]): 1.06 g; Activity (Rattus norvegicus [16]): 253.82 ng/mL; Activity (Rattus norvegicus [17]): 1.45 g
COc1ccc(Cn2c(CCc3ccccc3)nnc2[C@@H](Cc2c[nH]c3ccccc23)NC(=O)C(C)(C)N)cc1 | 0% | 11 nM | 5 nM | Activity (Rattus norvegicus [12]): 220.52 ng/mL; Activity (Rattus norvegicus [13]): 5.28 ng/mL
COc1ccc(Cn2c(CCc3ccccc3)nnc2[C@@H](Cc2c[nH]c3ccccc23)NC(=O)CCc2cccnc2)cc1 | 5% | 177 nM | – | –
COc1ccc(Cn2c(CCc3c[nH]c4ccccc34)nnc2[C@@H](Cc2c[nH]c3ccccc23)NC(=O)Cc2ccccn2)c(OC)c1 | 0% | 34 nM | 14 nM | –
COc1ccc(Cn2c(CCc3ccccc3)nnc2[C@@H](Cc2c[nH]c3ccccc23)NC(=O)Cc2ccccn2)cc1 | 6% | 3 nM | 6 nM | –
COc1ccc(Cn2c(CCc3c[nH]c4ccccc34)nnc2[C@@H](Cc2c[nH]c3ccccc23)NC(=O)C(C)(C)N)c(OC)c1 | 0% | 108 nM | 14 nM | –
COc1ccc(Cn2c(CCc3ccccc3)nnc2[C@@H](Cc2c[nH]c3ccccc23)NC(=O)c2ccccn2)c(OC)c1 | 0% | 1.1 nM | 25 nM | Activity (Rattus norvegicus [4]): 0.02 g; Activity (Rattus norvegicus [5]): 0.56 g; inhibition in vivo at 0.02 mg/kg (Rattus norvegicus [18]): -44%; Activity (Rattus norvegicus [6]): 0.56 g; Activity (Rattus norvegicus [7]): 1.23 g; Activity (Rattus norvegicus [8]): 0.21 g; Activity (Rattus norvegicus [9]): 0.21 g; Activity (Rattus norvegicus [10]): 1.23 g; Activity (Rattus norvegicus [11]): 0.02 g; Activity [19]: Active; inhibition in vivo at 0.08 mg/kg (Rattus norvegicus [20]): -98%; Activity [21]: Active; Activity (Rattus norvegicus [12]): 138.39 ng/mL; Activity [22]: Active; Activity (Rattus norvegicus [13]): 13.06 ng/mL; Activity [23]: Active
COc1ccc(Cn2c(CCc3ccccc3)nnc2[C@@H](Cc2c[nH]c3ccccc23)NC(=O)C(C)(C)N)c(OC)c1 | 0% | 60 nM | 17 nM | –
CCc1ccc(Cn2c(CCc3ccccc3)nnc2[C@@H](Cc2c[nH]c3ccccc23)NC(=O)c2cnccn2)cc1 | 0% | 89 nM | 76 nM | –
COc1ccc(Cn2c(CCc3c[nH]c4ccccc34)nnc2[C@@H](Cc2c[nH]c3ccccc23)NC(=O)[C@H]2CCCC[C@H]2N)c(OC)c1 | 4% | 140 nM | 140 nM | –
CCc1ccc(Cn2c(CCc3ccccc3)nnc2[C@@H](Cc2c[nH]c3ccccc23)NC(=O)c2ccncc2)cc1 | 0% | > 1000 nM | – | –
COc1ccc(Cn2c(CCc3ccccc3)nnc2[C@@H](Cc2c[nH]c3ccccc23)NC(=O)c2ccccc2)c(OC)c1 | 31% | 11.8 nM | – | EC50 [14]: 16 nM
O=C(Cc1ccccn1)N[C@H](Cc1c[nH]c2ccccc12)c1nnc(CCc2ccccc2)n1-c1ccccc1 | 0% | 700 nM | – | –

The next lines start with results.

Activity [1] | IC50 [2] | Kb [3] | Structure (SMILES) | further results
0% | 67 nM | 513 nM | CCc1ccc(Cn2c(CCc3ccccc3)nnc2[C@@H](Cc2c[nH]c3ccccc23)NC(=O)c2ccccn2)cc1 | –
0% | 33 nM | 65 nM | COc1ccc(-n2c(CCc3ccccc3)nnc2[C@@H](Cc2c[nH]c3ccccc23)NC(=O)c2ccccn2)c(OC)c1 | –
0% | 160 nM | – | O=C(N[C@H](Cc1c[nH]c2ccccc12)c1nnc(CCc2c[nH]c3ccccc23)n1-c1ccccc1)c1ccccn1 | –
4% | 61 nM | 41 nM | O=C(Cc1ccccn1)N[C@H](Cc1c[nH]c2ccccc12)c1nnc(CCc2c[nH]c3ccccc23)n1Cc1ccccc1 | –
0% | 49 nM | 129 nM | CCc1ccc(-n2c(CCc3c[nH]c4ccccc34)nnc2[C@@H](Cc2c[nH]c3ccccc23)NC(=O)c2ccccn2)cc1 | –
3% | 76 nM | 10 nM | COc1ccc(Cn2c(CCc3c[nH]c4ccccc34)nnc2[C@@H](Cc2c[nH]c3ccccc23)NC(=O)Cc2ccncc2)cc1 | –
0% | 1.9 nM | 102 nM | COc1ccc(Cn2c(CCc3c[nH]c4ccccc34)nnc2[C@@H](Cc2c[nH]c3ccccc23)NC(=O)c2ccccn2)cc1 | –
0% | 51 nM | 124 nM | CCc1ccc(Cn2c(CCc3ccccc3)nnc2[C@@H](Cc2c[nH]c3ccccc23)NC(=O)Cc2ccccn2)cc1 | –
0% | 96 nM | 34 nM | CCc1ccc(-n2c(CCc3c[nH]c4ccccc34)nnc2[C@@H](Cc2c[nH]c3ccccc23)NC(=O)Cc2ccccn2)cc1 | –
0% | 0.7 nM | 12 nM | COc1ccc(Cn2c(CCc3ccccc3)nnc2[C@@H](Cc2c[nH]c3ccccc23)NC(=O)c2ccccn2)cc1 | –
0% | 1.8 nM | 19 nM | COc1ccc(Cn2c(CCc3c[nH]c4ccccc34)nnc2[C@@H](Cc2c[nH]c3ccccc23)NC(=O)c2ccccn2)c(OC)c1 | –
0% | 105 nM | – | O=C(N[C@H](Cc1c[nH]c2ccccc12)c1nnc(CCc2ccccc2)n1-c1ccccc1)c1ccccn1 | –
